Activity calls are given as the source filed them. The calls are words filed in the database; no cut-off is given here.

For data set [1], the target named is T1, Nuclear factor erythroid 2-related factor 2 (Mus musculus) (UniProt Q60795).
T1 sequence (whole entry): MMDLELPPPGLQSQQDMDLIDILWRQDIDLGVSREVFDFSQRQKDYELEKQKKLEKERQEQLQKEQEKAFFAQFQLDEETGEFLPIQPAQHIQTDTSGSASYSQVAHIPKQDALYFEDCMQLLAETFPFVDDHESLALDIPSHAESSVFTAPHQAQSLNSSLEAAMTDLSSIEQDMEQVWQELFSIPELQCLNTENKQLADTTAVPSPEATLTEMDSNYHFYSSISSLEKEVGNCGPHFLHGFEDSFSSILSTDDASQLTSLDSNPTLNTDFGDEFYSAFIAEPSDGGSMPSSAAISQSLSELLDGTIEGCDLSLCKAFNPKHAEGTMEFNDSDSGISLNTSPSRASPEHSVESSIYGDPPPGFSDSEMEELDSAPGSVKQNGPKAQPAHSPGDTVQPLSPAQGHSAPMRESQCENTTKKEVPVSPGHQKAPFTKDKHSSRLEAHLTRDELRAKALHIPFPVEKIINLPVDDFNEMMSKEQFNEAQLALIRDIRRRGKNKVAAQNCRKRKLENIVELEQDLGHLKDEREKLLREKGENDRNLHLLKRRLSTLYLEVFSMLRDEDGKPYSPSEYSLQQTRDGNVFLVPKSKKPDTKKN
The data set can be described thus: Activation of Nrf2 in mouse RAW264.7 cells assessed as reduction of KEAP1 protein level at 50 uM after 3 hrs by Western blotting analysis. Format: cell-based. The gist of the method:
(§1)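 Whole-cell lysates (20 μg/lane) from serum-starved RAW264.7 cells given 10-50 μM for 6 h or 50 μM for 1-6 h in serum-free medium, 0.1% DMSO vehicle. Keap1 and actin detected by chemiluminescent Western blot; Keap1 band intensity normalized to actin, mean of three experiments.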

The test system of data set [2] is RAW264.7. The data set can be described thus: Drug metabolism in mouse RAW264.7 cells assessed as 7-O-galloylquercetin level at 50 uM after 6 hrs by HPLC/ESI-QqTOF/MS analysis. Format: ADME, cell-based. The conditions noted are these: raw264.7, 6 h. A digest of the protocol: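 Cells given 50 μM for up to 6 h, then scraped, washed twice in PBS and sonicated in methanol with 5% acetic acid. Supernatant analysed by UPLC on a phenyl column (water/1% acetic acid/methanol to methanol gradient, 35 °C) with negative ESI-QqTOF MS. Contents expressed as nmol per 10⁶ cells.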

For data set [3], the target named is Mitogen-activated protein kinase 9/10 (Mus musculus) (UniProt Q9WTU6+Q61831). Kind of data set: Activation of JNK2/3 in mouse RAW264.7 cells assessed as phosphorylation at 50 uM after 30 mins by Western blotting analysis. It is filed as cell-based. The gist of the method: (§2)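 Serum-starved RAW264.7 cells exposed in serum-free medium for 30 min to 4 h; 5 μM anisomycin for 30 min as positive control. Whole-cell lysates (30 μg/lane) blotted for JNKs dually phosphorylated at Thr183/Tyr185 and total JNKs, chemiluminescent detection.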
Chain of Mitogen-activated protein kinase 9/10 (Mus musculus) (Q61831 whole entry, looked up): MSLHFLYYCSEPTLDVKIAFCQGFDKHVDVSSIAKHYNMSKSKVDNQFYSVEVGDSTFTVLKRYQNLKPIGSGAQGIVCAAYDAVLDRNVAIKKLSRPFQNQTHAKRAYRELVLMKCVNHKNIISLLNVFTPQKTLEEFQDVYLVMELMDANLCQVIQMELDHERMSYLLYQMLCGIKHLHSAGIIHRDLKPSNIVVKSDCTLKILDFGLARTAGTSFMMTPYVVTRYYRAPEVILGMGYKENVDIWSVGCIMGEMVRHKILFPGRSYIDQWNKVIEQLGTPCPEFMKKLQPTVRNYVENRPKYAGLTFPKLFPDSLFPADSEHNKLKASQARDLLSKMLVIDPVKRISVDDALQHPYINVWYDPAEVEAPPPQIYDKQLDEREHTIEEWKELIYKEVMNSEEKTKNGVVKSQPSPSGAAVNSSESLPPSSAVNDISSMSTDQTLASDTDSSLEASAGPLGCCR
Chain of Mitogen-activated protein kinase 9/10 (Mus musculus) (Q9WTU6 whole entry, looked up): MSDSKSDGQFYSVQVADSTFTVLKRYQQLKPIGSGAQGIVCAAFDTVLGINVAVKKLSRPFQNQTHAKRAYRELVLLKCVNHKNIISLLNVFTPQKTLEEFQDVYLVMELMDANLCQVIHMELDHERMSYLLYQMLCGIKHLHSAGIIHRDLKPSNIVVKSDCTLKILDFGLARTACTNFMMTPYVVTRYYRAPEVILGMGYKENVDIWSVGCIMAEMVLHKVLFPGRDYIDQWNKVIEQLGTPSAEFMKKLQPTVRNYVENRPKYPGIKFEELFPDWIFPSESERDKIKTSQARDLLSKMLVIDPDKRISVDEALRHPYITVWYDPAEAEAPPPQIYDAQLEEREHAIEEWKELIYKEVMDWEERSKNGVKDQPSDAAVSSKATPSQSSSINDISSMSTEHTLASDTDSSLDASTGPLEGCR

For data set [4], the target named is T1, Nuclear factor erythroid 2-related factor 2 (Mus musculus). Kind of data set: Activation of Nrf2 in mouse RAW264.7 cells assessed as cytosolic accumulation at 50 uM after 2 hrs by Western blotting analysis. It is filed as cell-based. A digest of the protocol: (§3)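 Serum-starved RAW264.7 cells treated 30 min to 3 h (10-50 μM for 3 h, or 50 μM time course); 0.1% DMSO control, 50 μM quercetin positive control. Cytosolic fraction from hypotonic HEPES pH 7.9 buffer with 0.1% NP-40; nuclear fraction by 420 mM NaCl extraction. 30 μg/lane blotted for Nrf2 and actin; Nrf2/actin densitometry, mean of three experiments.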

Data set [5] concerns RAW264.7. Kind of data set: Cytotoxicity against mouse RAW264.7 cells assessed as decreased cell viability at 50 uM after 6 hrs by MTT assay. It is filed as cell-based. To be noted: raw264.7, 6 h. A digest of the protocol:
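Serum-starved RAW264.7 cells exposed 6 h at 10 or 50 μM; 0.1% DMSO control (100% viability), 1.5% Triton X-100 positive control. Cells washed and incubated 2 h at 37 °C with 0.5 mg/mL MTT in serum-free medium. Formazan dissolved in DMSO, A540 read, viability relative to DMSO-treated cells.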

Data set [6] has as its target T1, Nuclear factor erythroid 2-related factor 2 (Mus musculus). Kind of data set: Activation of Nrf2 in mouse RAW264.7 cells assessed as induction of Hmox1 mRNA expression at 50 uM after 6 hrs by real-time PCR analysis in presence of […] N-acetyl-L-cysteine. It is filed as cell-based.
The target is the same in data set [7]. Kind of data set: Activation of Nrf2 in mouse RAW264.7 cells assessed as upregulation of HO1 protein expression at 25 uM after 6 hrs by Western blotting analysis. Format: cell-based. The gist of the method: (§4)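 HO-1 protein in whole-cell lysates (20 μg/lane) of serum-starved RAW264.7 cells after 6 h at 10-50 μM or 50 μM for 1-6 h in serum-free medium, 0.1% DMSO control. Chemiluminescent Western blot; HO-1 densitometry normalized to actin, mean of three experiments.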

The target in data set [8] is Mitogen-activated protein kinase 3 (Mus musculus) (UniProt Q63844). The data set can be described thus: Activation of ERK1 in mouse RAW264.7 cells assessed as phosphorylation at Thr202/Tyr204 at 50 uM after 30 mins by Western blotting analysis. Format: cell-based. A digest of the protocol: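 RAW264.7 cells (passage 5-25) seeded at 1 × 10⁵ cells/cm², serum-starved overnight, then exposed in serum-free medium for 30 min to 3 h; 0.1% DMSO vehicle; 75 ng/mL EGF for 30 min as positive control. Whole-cell lysates (20 μg/lane) on 10% SDS-PAGE, blotted for phospho-ERK1 (Thr202/Tyr204), phospho-ERK2 (Thr185/Tyr187) and total ERK1/2, chemiluminescent detection.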
Chain of Mitogen-activated protein kinase 3 (Mus musculus) (Q63844 whole entry): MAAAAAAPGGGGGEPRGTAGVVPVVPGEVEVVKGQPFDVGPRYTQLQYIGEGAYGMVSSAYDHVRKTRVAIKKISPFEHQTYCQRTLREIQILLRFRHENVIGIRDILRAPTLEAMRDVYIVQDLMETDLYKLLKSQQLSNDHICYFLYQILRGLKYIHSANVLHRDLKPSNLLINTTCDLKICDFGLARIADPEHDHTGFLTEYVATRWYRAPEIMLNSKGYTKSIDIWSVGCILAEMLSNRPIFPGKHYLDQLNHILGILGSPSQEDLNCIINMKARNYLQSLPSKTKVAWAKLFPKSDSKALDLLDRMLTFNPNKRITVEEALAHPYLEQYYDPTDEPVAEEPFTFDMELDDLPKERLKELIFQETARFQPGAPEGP

Data set [9] deals with Mitogen-activated protein kinase 8 (Mus musculus) (UniProt Q91Y86). Kind of data set: Activation of JNK1 in mouse RAW264.7 cells assessed as phosphorylation at Thr183/Tyr185 at 50 uM after 30 mins by Western blotting analysis. Format: cell-based. The gist of the method: as §2
Chain of Mitogen-activated protein kinase 8 (Mus musculus) (Q91Y86 whole entry): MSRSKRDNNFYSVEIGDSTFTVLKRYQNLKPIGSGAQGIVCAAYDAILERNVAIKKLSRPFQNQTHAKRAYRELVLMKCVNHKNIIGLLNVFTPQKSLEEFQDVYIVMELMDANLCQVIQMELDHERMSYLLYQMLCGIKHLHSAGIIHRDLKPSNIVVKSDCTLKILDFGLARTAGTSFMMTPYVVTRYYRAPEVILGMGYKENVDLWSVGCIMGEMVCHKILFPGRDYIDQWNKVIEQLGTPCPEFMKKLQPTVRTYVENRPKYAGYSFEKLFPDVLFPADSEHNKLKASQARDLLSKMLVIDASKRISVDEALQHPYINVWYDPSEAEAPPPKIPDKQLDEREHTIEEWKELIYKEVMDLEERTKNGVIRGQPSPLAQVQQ
The target in data set [10] is T1, Nuclear factor erythroid 2-related factor 2 (Mus musculus). The data set can be described thus: Activation of Nrf2 in mouse RAW264.7 cells assessed as upregulation of HO1 protein expression at 10 to 50 uM after 6 hrs by Western blotting analysis. It is filed as cell-based. The gist of the method: as §4
For data set [11] the target is unchanged. Kind of data set: Activation of Nrf2 in mouse RAW264.7 cells assessed as nuclear accumulation at 50 uM after 1 hr by Western blotting analysis. It is filed as cell-based. A digest of the protocol:
as §3

For data set [12] the target is unchanged. Kind of data set: Activation of Nrf2 in mouse RAW264.7 cells assessed as upregulation of Hmox1 gene expression at 25 uM after 6 hrs by real-time PCR analysis relative to GAPDH mRNA expression. It is filed as cell-based. The gist of the method:
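RAW264.7 cells treated 6 h in serum-free medium, 0.1% DMSO control. Total RNA (2 μg) reverse transcribed; TaqMan qPCR for Hmox1 and Gapdh, 40 cycles. Relative expression by 2^−ΔΔCT, normalized to Gapdh; mean ± SD of three experiments.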

Data set [13] shares this target. The data set can be described thus: Activation of Nrf2 in mouse RAW264.7 cells assessed as reduction of KEAP1 protein level at 50 uM after 1 to 6 hr by Western blotting analysis. Format: cell-based. The conditions noted are these: TDE = time-dependent effect. A digest of the protocol: as §1
The target is the same in data set [14]. The data set can be described thus: Activation of Nrf2 in mouse RAW264.7 cells assessed as upregulation of HO1 protein expression at 50 uM after 6 hrs by Western blotting analysis relative to untreated control. It is filed as cell-based. The gist of the method: as §4

`O=C(Oc1cc(O)c2c(c1)O[C@H](c1ccc(O)c(O)c1)[C@@H](O)C2=O)c1cc(O)c(O)c(O)c1`: the result in data set [1], in data set [3], in [4], in [8], in data set [9] and in [11] was Active. Further, the Drug metabolism result in the data set on RAW264.7 [2] is listed as “Active”. Moreover, the Activity in the data set on RAW264.7 [5] is 72%; in data set [10], “Dose-dependent effect”; in data set [13], “tde”. For the same molecule, in [6], the outcome was inactive. Also, the results for the fold change (FC) in data set [7], in data set [12] and in [14] were 1.6, 4.8 and 2.5, respectively.
